Measured values as given in ChEMBL document CHEMBL2331279, “Rational design and synthesis of 4-substituted 2-pyridin-2-ylamides with inhibitory effects on SH2 domain-containing inositol 5'-phosphatase 2 (SHIP2)” (Eur J Med Chem, 2013).
The source made the active and inactive calls. The calls are words filed in the database; no cut-off is given here.

Each compound was assayed against T1, Phosphatidylinositol 3,4,5-trisphosphate 5-phosphatase 2 (Mus musculus) (UniProt Q6P549) (assay: Inhibition of SHIP2 in mouse 3T3L1 cells assessed as reduction of TNF-alpha induced decrease in insulin-stimulated Akt phosphorylation at Thr308 at 10 uM treated for 15 mins after TNF alpha challenge for 16 hrs and prior to insulin stimulation measured after 2 hrs by Western blot analysis). Conditions: 3T3-L1.
T1 sequence (whole entry): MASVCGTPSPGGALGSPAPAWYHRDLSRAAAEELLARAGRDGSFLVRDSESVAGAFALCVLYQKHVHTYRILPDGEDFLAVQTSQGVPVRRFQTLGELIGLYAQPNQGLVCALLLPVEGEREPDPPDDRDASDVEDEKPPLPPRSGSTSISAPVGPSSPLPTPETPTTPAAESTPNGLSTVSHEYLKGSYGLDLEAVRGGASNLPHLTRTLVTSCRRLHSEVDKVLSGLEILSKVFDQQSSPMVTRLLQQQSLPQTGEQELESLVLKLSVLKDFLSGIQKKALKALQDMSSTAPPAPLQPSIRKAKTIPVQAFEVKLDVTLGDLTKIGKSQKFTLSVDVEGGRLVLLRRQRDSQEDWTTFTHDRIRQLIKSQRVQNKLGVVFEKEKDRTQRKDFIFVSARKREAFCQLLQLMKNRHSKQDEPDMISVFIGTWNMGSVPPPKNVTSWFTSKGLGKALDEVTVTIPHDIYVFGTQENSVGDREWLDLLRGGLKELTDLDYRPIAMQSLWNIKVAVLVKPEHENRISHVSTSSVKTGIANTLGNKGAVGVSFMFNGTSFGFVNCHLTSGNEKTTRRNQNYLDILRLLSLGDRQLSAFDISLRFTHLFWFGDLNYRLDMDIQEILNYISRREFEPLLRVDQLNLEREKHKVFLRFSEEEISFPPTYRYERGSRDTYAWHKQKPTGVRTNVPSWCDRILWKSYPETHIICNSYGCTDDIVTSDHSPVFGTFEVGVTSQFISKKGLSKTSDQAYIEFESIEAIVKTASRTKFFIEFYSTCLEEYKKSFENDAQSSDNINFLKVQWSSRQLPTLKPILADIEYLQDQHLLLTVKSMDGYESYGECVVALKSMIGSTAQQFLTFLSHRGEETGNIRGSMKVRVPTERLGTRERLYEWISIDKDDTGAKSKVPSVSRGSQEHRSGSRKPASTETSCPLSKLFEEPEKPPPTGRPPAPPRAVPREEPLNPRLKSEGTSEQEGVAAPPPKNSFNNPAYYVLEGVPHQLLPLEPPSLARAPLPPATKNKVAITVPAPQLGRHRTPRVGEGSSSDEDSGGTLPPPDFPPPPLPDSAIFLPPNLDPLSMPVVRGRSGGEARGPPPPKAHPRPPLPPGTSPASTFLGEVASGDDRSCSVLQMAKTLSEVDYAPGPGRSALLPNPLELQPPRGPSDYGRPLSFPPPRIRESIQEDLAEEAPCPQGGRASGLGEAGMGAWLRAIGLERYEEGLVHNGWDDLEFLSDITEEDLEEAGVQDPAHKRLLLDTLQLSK
Type: cell-based
Summary of the method: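 3T3-L1 fibroblasts differentiated into adipocytes, then serum-starved 16 h with TNFα 20 ng/mL. Treated with compound 10 µM or 0.1% DMSO for 15 min, then stimulated with 17 nM insulin at 37 °C for 2 h. Cells lysed on ice at pH 7.5 and Thr308 phospho-Akt measured by western blot. Results given as fold change versus TNFα+insulin control. Mean ± SE.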
With `O=C(Cc1cc(F)cc(F)c1)Nc1cc(COCc2ccc(F)cc2)ccn1` the inhibition was “Active”.
With `O=C(Cc1c(F)cccc1F)Nc1cc(OCc2ccc(F)cc2)ccn1` the inhibition was “Active”.
For `O=C(CCc1ccccc1)Nc1cc(COCc2ccccc2)ccn1`, the inhibition was “Active”.
`O=C(Cc1ccccc1C(F)(F)F)Nc1cc(OCc2ccc(Cl)cc2)ccn1` was tested, and the inhibition was “Active”.
For `O=C(CCc1ccccc1)Nc1cc(OCc2ccc(Cl)cc2)ccn1`, the inhibition was “Active”.
`O=C(CCc1ccccc1)Nc1cc(COCc2ccc(F)cc2)ccn1` was tested, and the inhibition was “Active”.
In the case of `O=C(Cc1ccc(F)cc1)Nc1cc(OCc2ccc(F)cc2)ccn1`, the inhibition is reported as “Active”.
With `O=C(Cc1c(F)cccc1F)Nc1cc(COCc2ccc(F)cc2)ccn1` the inhibition was “Active”.
For `O=C(Cc1ccccc1)Nc1cc(COCc2ccc(Cl)cc2)ccn1`, the inhibition was “Active”.
For `O=C(Cc1ccccc1)Nc1cc(OCc2ccc(F)cc2)ccn1`, the inhibition was “Active”.
In the case of `O=C(CCc1ccccc1)Nc1cc(COCc2ccc(Cl)cc2)ccn1`, the inhibition is reported as “Active”.

What follows are compounds tested against T2, Phosphatidylinositol 3,4,5-trisphosphate 5-phosphatase 2 (Homo sapiens, UniProt O15357) (assay: Inhibition of SHIP2 (unknown origin)). Conditions: not given.
T2 sequence (O15357 whole entry): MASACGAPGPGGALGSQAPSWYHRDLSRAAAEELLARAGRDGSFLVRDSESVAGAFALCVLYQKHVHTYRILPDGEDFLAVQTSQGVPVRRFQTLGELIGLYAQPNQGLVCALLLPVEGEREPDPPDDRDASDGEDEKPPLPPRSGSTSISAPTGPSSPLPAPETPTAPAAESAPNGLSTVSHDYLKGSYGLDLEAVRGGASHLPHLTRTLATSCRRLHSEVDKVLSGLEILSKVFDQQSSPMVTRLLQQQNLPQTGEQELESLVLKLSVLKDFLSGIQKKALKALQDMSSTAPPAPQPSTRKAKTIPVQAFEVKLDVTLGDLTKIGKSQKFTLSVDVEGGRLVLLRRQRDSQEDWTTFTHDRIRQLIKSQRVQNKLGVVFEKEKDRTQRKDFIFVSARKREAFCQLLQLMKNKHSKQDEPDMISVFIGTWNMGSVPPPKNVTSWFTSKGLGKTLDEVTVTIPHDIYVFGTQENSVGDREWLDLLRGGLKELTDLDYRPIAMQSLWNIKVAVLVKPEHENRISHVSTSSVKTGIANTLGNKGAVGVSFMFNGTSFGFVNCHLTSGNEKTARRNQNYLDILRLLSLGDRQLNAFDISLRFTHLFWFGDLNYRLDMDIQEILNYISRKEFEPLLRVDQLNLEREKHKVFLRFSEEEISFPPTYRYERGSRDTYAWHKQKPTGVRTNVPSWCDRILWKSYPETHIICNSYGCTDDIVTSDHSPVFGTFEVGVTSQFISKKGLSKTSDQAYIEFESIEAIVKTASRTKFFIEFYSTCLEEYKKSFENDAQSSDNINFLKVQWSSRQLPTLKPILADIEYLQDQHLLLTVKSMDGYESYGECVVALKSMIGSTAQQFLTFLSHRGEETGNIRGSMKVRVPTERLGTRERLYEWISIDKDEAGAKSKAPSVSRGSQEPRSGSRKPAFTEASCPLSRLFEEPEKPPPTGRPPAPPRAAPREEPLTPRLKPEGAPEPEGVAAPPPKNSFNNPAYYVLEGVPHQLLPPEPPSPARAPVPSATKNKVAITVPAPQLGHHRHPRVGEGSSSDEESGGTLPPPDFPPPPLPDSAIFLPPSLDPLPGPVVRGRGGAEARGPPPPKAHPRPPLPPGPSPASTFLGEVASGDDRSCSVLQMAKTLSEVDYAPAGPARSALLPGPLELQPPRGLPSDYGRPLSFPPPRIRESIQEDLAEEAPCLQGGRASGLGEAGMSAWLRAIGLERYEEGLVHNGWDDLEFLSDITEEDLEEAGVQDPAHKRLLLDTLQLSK
`CC(C)N(CCNc1ccc(-c2cc(-c3ccc(F)cc3)n(-c3ccc(Cl)c(Cl)c3)n2)cn1)C(C)C` gave an IC50 of 1100 nM.
